Experiment: Toxicity liver stage against HepG2, at 10uM
Format: cell-based
Set-up: test concentration 10 uM, cell line HepG2-A16-CD81EGFP
Details: human, HepG2-A16-CD81EGFP cells; read-out: INHIBITION
Outline: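 Uninfected HepG2-A16-CD81EGFP cells, 3 × 10^3 per well, 1536-well, plated on prespotted compound at 10 μM final, parasite-free screening media added to match infected plates; puromycin 10 μM positive, DMSO 0.5% negative; run in parallel with 48 h PbLuc assay at 37 °C, 5% CO2; viability by CellTiter-Glo luminescence, normalized to controls.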

Structure (SMILES) | cytotoxicity at 10 µM [%]
CO[C@H]1COCCN(C(=O)c2ccc(C(F)(F)F)cc2)C1 | 4.94
Cc1nccn1-c1ccc(=O)n(CCNC(=O)c2cccs2)n1 | -5.51
COCCN1CCN(c2ccc3ccc(C(=O)NC4CC4)cn23)CC1 | -4.37
CCS(=O)(=O)N1CCOC2(COCCN(C(C)=O)C2)C1 (stereo not given) | 15.7
Cc1nnc([C@@H]2C[C@H]3CN(C(=O)c4sccc4C)C[C@H]3O2)[nH]1 | 16
COCCCN1CCCCC12CC(=O)N(Cc1ccccn1)C2 (stereo not given) | 1.95
O=C1CC[C@@H]2[C@@H](CCN2C(=O)C2CCOCC2)N1CC1CC1 | 10.9
COc1cccc(S(=O)(=O)N2CCCc3c(OC)nn(C)c3C2)c1 | -120
CCOC(=O)c1cnn(-c2cc(Oc3cc(C)ccc3C)ncn2)c1N | 11.3
Cc1cnc(N2C(=O)CSC2c2ccccc2)s1 (stereo not given) | -1.14
Cn1cc(C(=O)NC[C@@H]2OC[C@H]3CN(S(C)(=O)=O)CC[C@H]32)cn1 | -9.12
CCc1nc(Nc2ccc(C(=O)NC)cc2)c2c(n1)c(C)nn2CC | 9.38
CSCc1cccc(S(=O)(=O)NCCCN2CCOCC2)c1 | -8.63
c1cn(-c2nccnc2C2CCCN(C3CCOCC3)C2)cn1 (stereo not given) | 4.19
CN(CC1CCOCC1)C1CCCN(c2ccccn2)C1 (stereo not given) | -0.48
O=C(c1ccccc1F)N1CCOC(c2nc(-c3ncccn3)no2)C1 (stereo not given) | -2.5
O=C(NC[C@]1(O)CN(Cc2ccc(F)cc2)C[C@H]1O)c1ccccn1 | -7.8
CN(Cc1cnn(C)c1)CC(O)c1ccc2c(c1)OCCCO2 (stereo not given) | 2.85
Cc1ncc(C(=O)NCCNc2ncccn2)s1 | 3.79
Cc1noc(C(C)Nc2ccc3oc(C(C)C)nc3c2)n1 (stereo not given) | -7.84
CC(c1nc(-c2cccnc2)no1)N(C)CCCOc1ccccc1 (stereo not given) | -2.14
CN(Cc1nnc2n1CCC2)C(=O)c1ccc(=O)n(C)n1 | -8.16

Structure (SMILES) | cytotoxicity at 10 µM [%]
Cc1nc(CN(C)S(=O)(=O)c2ccc(F)cc2Br)no1 | -6.26
CCn1ccnc1CN1CCN(C(C)C(=O)NCc2ccco2)CC1 (stereo not given) | 7.79
Cn1c(=O)n(C)c2cc(NS(=O)(=O)Cc3cccc(F)c3)ccc21 | 6.37
CCC(CO)NC(=O)Nc1ccc(OCC(F)(F)F)c(C)c1 (stereo not given) | 10.9
N#CC(NC(=O)CNC(=O)c1ccccc1)c1ccsc1 (stereo not given) | 1.8
CC(C)(C)c1cc(=O)[nH]c(C2(N)CCCC2)n1 | 8.79
Cc1cc(CNC2(CO)CCOCC2)ccc1Br | 17.4
O=C(NCCc1ccn(-c2ccc(F)cc2)n1)C1CCCOC1 (stereo not given) | 6.65
CC1CN(S(=O)(=O)c2ccc(F)cc2)c2cccnc2O1 (stereo not given) | -0.781
CCc1cc(=O)[nH]c(-c2ccc(NCCc3ccc(O)cc3)nc2)n1 | 61.1
CCC(C)(CO)NC(=O)Nc1cc2c(cc1SC)OCCO2 (stereo not given) | -10.5
CCOc1ccccc1N(C)C(=O)c1ccc(Cl)cn1 | 0.0381
O=C(NCC1(N2CCOCC2)CCSC1)Nc1ccccn1 (stereo not given) | 8.64
CCOc1cc(C)ccc1NS(=O)(=O)c1cc(C)c(C(=O)O)s1 | -6.44
CCN(CC(C)C#N)C(=O)CSc1ccc(C(F)(F)F)cn1 (stereo not given) | 9.81
Cc1cccc(S(=O)(=O)NC(=O)CCc2cscn2)c1 | 0.983
CCc1ccc(C(=O)N(CC)Cc2ccoc2)cc1S(C)(=O)=O | -4.89
O=C(NCCNC(=O)C1CCCCC1)NCCn1cccc1 | 2.89
CCN(CC)CCNC(=O)c1ccc(Cl)c(NS(C)(=O)=O)c1 | 5.53
Cc1noc(OCCOc2ccc(C#N)cc2)n1 | 0.00742
N#CCCN(Cc1cccnc1)C(=O)c1ccc(-n2cnnn2)cc1 | 4.59
CC(C)OC(=O)NCc1ccc(NCc2cnn(C(C)(C)C)c2)cc1 | -0.741

Structure (SMILES) | cytotoxicity at 10 µM [%]
CC1CCN(C(=O)NCC(=O)N(C)CC(F)(F)F)C1 (stereo not given) | 1.82
CC(C)n1ncc2c1NC(=O)C(C#N)C21CCCCC1 (stereo not given) | -0.47
COCc1nc2cc(NCc3ccncc3)ccc2o1 | -3.3
CC(CNC(=O)N1CCN(c2cnccn2)CC1)Cc1cccs1 (stereo not given) | 1.7
N#Cc1cccc(NC(=O)N[C@H](CO)c2ccccc2)c1 | -12.2
N#Cc1ccc(OCCOc2ccccc2C(=O)N2CCOCC2)cc1 | -7.38
CS(=O)(=O)NCC1CCCN(Cc2ccc(F)c3cccnc23)C1 (stereo not given) | -12.6
COc1cc(C)sc1C(=O)N1CCC(Nc2cccnc2)CC1 | -5.07
O=C(NC[C@H]1C[C@@H]2CN(C(=O)c3ccco3)C[C@@H]2O1)c1ccsc1 | -90.8
Cn1cc(CNC2CCc3c(ccc(=O)n3C)C2)cn1 (stereo not given) | -115
COc1nn(C)c2c1CCCN(C(=O)c1cnccn1)C2 | -84.3
CN(C)c1nccc(NCc2cc(-c3cccs3)n[nH]2)n1 | -5.03
O=c1[nH]c(-c2ccncc2)ncc1-c1ccnc(NC2CC2)n1 | -11.7
NS(=O)(=O)NCc1cc(-c2ccco2)n(CC(F)(F)F)n1 | -4.41
CCCn1c(C)c(CC(=O)NC(C)CO)c2c1CC(C)(C)CC2=O (stereo not given) | -10.5
Cc1cc(-c2ccc(C(C)N3CCOCC3)cc2)cnc1N (stereo not given) | -2.36
CC(C)N1CC2(CCC1=O)CCN(C(=O)c1cc(F)ccc1Cl)CC2 | 0.247
CN(C)C(C(=O)N1CCN(CC(F)(F)F)CC1)c1ccccc1F (stereo not given) | -2.42
c1ccc(Cn2cccn2)c(CN2CCCCC2CCn2ccnc2)c1 (stereo not given) | -12
O=C(NCCCn1cnnc1)C1CCCN(C2CCCC2)C1 (stereo not given) | -0.121
OC1CCCOC12CCN(Cc1nnc(-c3cccnc3)o1)CC2 (stereo not given) | 4.49
CCOc1ccc(C(=O)N2CCCC(c3nccn3C)C2)cc1OCC (stereo not given) | -6.77

Structure (SMILES) | cytotoxicity at 10 µM [%]
Cc1cc2[nH]c(CN3CCOC(C(F)(F)F)C3)cc(=O)n2n1 (stereo not given) | -21.2
CC(C1CCN(Cc2cnc(-c3cccs3)nc2)CC1)N(C)C (stereo not given) | -11.3
CC(=O)C1(c2ccccc2)CCN(C(=O)c2ccn3nnnc3c2)CC1 | -4.97
Cc1cccnc1N1CCN(Cc2cc(O)c3cccc(F)c3n2)CC1 | 2.2
O=C(NCCOc1ccccc1)C1NCCc2[nH]cnc21 (stereo not given) | 8.01
CC(C)(C)n1cc(C2=CCN(CCc3ccccn3)CC2)cn1 | -0.505
CCn1cc(CNc2ccc3nccnc3c2)cn1 | 1.42
NCCn1cc(C(=O)N2CCCCCC2c2cccc(F)c2)nn1 (stereo not given) | 8.48
O=C([C@@H](O)Cc1ccccc1)N1CCCn2cncc2C1 | 2.55
CN(Cc1noc(-c2ccccc2)n1)C(=O)CSc1nnc(N)s1 | 0.712
Cc1nnc(-c2cccc(N3CCC(NC4CCSC4)CC3)c2)s1 (stereo not given) | 0.276
CCCc1nc(C(=O)N2CCN(C(=O)OC)CC2)cs1 | -9.85
CC(C)N1CCC(Cc2cc(-c3ccccc3C(=O)O)ncn2)CC1 | -5.28
CCOc1ncccc1NC(=O)N1CCN(Cc2ccncc2)CC1 | -2.54
CC1CN(C)CCN1CC(=O)NCCOc1ccc2c(c1)OCO2 (stereo not given) | -6.66
c1csc(-c2nc(CNC3CCc4ncnn4C3)co2)c1 (stereo not given) | -5.69
Cc1cc(C)n(CC2CN(CCOc3cccc(F)c3)CCO2)n1 (stereo not given) | -7.44
CN(CC(=O)N1CCN(c2ccccc2F)CC1)c1cnccn1 | -0.341
CN(Cc1nnc(-c2ccco2)o1)C1CCCN(c2cccnn2)C1 (stereo not given) | -7.39
COc1cccc(COCC(=O)N2CCCC(n3ccnc3C)C2)c1 (stereo not given) | -7.77
Clc1ccccc1-c1nc(CNCCn2cccn2)cs1 | -3.45
Cc1nn(C)c(Cl)c1C1CCCN1C(=O)c1cc(Cl)c[nH]1 (stereo not given) | -6.83

Structure (SMILES) | cytotoxicity at 10 µM [%]
Cc1cccc(C(=O)NCc2ccnc(N(C)C)c2)n1 | 3.22
Cn1cnnc1C1CCCN(C(=O)NCCNc2ccccn2)C1 (stereo not given) | 2.21
CS(=O)(=O)N1CCO[C@@H]2CN(Cc3ccncc3)C[C@@H]2C1 | 4.5
Cc1occc1C(=O)N1CCOCC2(CCN(Cc3nccs3)C2)C1 (stereo not given) | -6.34
Cc1cccc(CN2C(=O)CCC23CCN(C(=O)N2CCCC2)CC3)n1 | 4.56
CN(C)C(=O)[C@H]1C[C@H]2[C@H](CCN2Cc2ccc3c(c2)OCO3)O1 | 2.36
O=C(c1ccc[nH]1)N1CCn2cc(CN3CCCC3)nc2C1 | 3.09
Fc1cnc(N2CC[C@@H]3O[C@@H](COCc4ccccn4)CC[C@@H]32)nc1 | 1.9
c1cnc(N2CC3(CCN(CC4CCOC4)CC3)c3ccccc32)nc1 (stereo not given) | -6.78
CN(C)CC(=O)N1CCC2(CC1)Cc1ccccc1CN(C)C2=O | -2.96
Fc1cccc(CN2C[C@@H]3CN(Cc4ccccn4)C[C@@H]3C2)c1 | -1.07
COCC1CC2(CCN(Cc3cnn(C)c3)CC2)CN1c1ncccn1 (stereo not given) | -8.19
N#Cc1cccc(C(=O)N2CCc3c(COCC4CC4)cncc3C2)c1 | 8.25
Cc1noc(C)c1CN1CCO[C@H]2CN(Cc3cncn3C)C[C@H]21 | -1.62
COc1ccc(CN2CCC3(CC2)CC(CC(=O)NC(C)C)CO3)cc1 (stereo not given) | -1.27
CN1CCC(NC(=O)[C@H]2CC[C@@H]3[C@@H](CCN3c3ncccn3)O2)CC1 | 7.43
c1coc(CN2CCC3(CCOCC3COCC3CC3)CC2)c1 (stereo not given) | 2.79
Cc1occc1C(=O)N1CCO[C@H]2[C@H](Oc3cccnc3)CC[C@@H]21 | -93.4
CC(=O)c1cc(C(=O)N2CC[C@H]3CC[C@@H](C2)N3C)c(=O)[nH]c1C | 11.4
O=S(=O)(c1cccnc1)N1C[C@H]2CC[C@@H](C1)N(Cc1ccccc1)C2 | -5.79
CN(C)c1nc2cn(C3CCSCC3)c(=O)c-2c[nH]1 | 8.56
C=c1ccoc1=C1NN=C(CNCC2CCCN2c2cccnn2)O1 (stereo not given) | -13.7

From ChEMBL document CHEMBL4513216, “Probing the Open Global Health Chemical Diversity Library for Multistage-Active Starting Points for Next-Generation Antimalarials” (ACS Infect Dis, 2020)
